In ChEMBL document CHEMBL1933010, “3-heterocyclyl quinolone inhibitors of the HCV NS5B polymerase” (Bioorg Med Chem Lett, 2012):
pEC50, pIC50: −log10 of the molar value.

Tests used:
Hepatitis C virus = test: Antiviral activity against Hepatitis C virus genotype 1b infected in human HuH7 cells assessed as inhibition of viral replication after 48 hrs by quantitative RT-PCR; format: functional, organism-based, Hepacivirus hominis; settings: Huh-7, 48 h
Method in brief: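 Huh7/Clone A replicon cells seeded at 40,000/well without G418 and kept overnight at 37 °C, 5% CO2. DMSO-serially diluted compound added (final DMSO 0.5%), 7 concentrations in triplicate, 48 h at 37 °C. Total RNA extracted; HCV replicon RNA quantified by TaqMan RT-qPCR relative to untreated cells (100%). EC50 from a 4-parameter curve fit.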

[1] = Inhibition of Hepatitis C virus genotype 1b BK isolate NS5b polymerase activity using [3H]UTP preincubated for 120 mins measured after 1 hr by scintillation proximity assay
Method in brief: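 Scintillation proximity assay at 22 °C. Started with [3H]UTP, UTP, 250 nM 5'-biotinylated oligo(rU12) and poly(rA). Stopped at 120 min with tRNA/streptavidin SPA beads/EDTA; 30 min, then CsCl, 1 h, top-count.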

[2] = Cytotoxicity against human HuH7 cells assessed as cellular GAPDH level after 48 hrs by quantitative RT-PCR; format: cell-based, Huh-7; settings: read-out: GI50

| pEC50 (Hepatitis C virus) | pIC50 [1] | SMILES | CC50 at 48 h [2] |
| --- | --- | --- | --- |
| 6.60 | 7.85 | CN1CCN(c2cc3c(cc2F)c(=O)c(-c2noc(Cc4ccccc4)n2)cn3Cc2ccc(C(F)(F)F)cc2F)CC1 | 7000 nM |
| 6.64 | 7.82 | CN1CCN(c2cc3c(cc2F)c(=O)c(-c2noc(Cc4ccc(F)cc4)n2)cn3Cc2ccc(C(F)(F)F)cc2F)CC1 | 6000 nM |
| 5.05 | 5.37 | COc1cc2c(=O)c(C3=N[C@@H](C)[C@@H](c4ccccc4)O3)cn(Cc3ccc(Cl)cc3)c2cc1OC | – |
| 6.21 | 7.42 | CN1CCN(c2cc3c(cc2F)c(=O)c(-c2nnc(Cc4ccccc4)o2)cn3Cc2ccc(C(F)(F)F)cc2F)CC1 | 4600 nM |
| 5.84 | 7.72 | CN1CCN(c2cc3c(cc2F)c(=O)c(-c2noc(Cc4ccc(F)cc4)n2)cn3Cc2ccc(Cl)cc2)CC1 | 6400 nM |
| – | 5.74 | COc1ccc2c(c1)c(=O)c(-c1ncc(Cc3ccccc3)o1)cn2Cc1ccc(Cl)cc1 | – |
| – | < 5.00 | COc1cc2c(=O)c(-c3nc(-c4ccc(Cl)cc4)no3)cn(Cc3ccc(Cl)cc3)c2cc1OC | – |
| – | < 5.00 | COc1cc2c(=O)c(-c3noc(CCc4ccccc4)n3)cn(Cc3ccc(Cl)cc3)c2cc1OC | – |
| 5.36 | 6.94 | CN1CCN(c2cc3c(cc2F)c(=O)c(-c2nnc(Cc4ccccc4)o2)cn3Cc2ccc(Cl)cc2)CC1 | 9800 nM |
| – | < 5.00 | COc1cc2c(=O)c(-c3noc(-c4ccccc4)n3)cn(Cc3ccc(Cl)cc3)c2cc1OC | – |
| – | < 5.00 | COc1cc2c(=O)c(-c3nnn(Cc4ccccc4)n3)cn(Cc3ccc(Cl)cc3)c2cc1OC | – |
| 6.14 | 7.35 | CN1CCN(c2cc3c(cc2F)c(=O)c(-c2nnc(Cc4ccc(F)cc4)o2)cn3Cc2ccc(C(F)(F)F)cc2F)CC1 | 5700 nM |
| – | 6.14 | COc1cc2c(=O)c(-c3nc(Cc4ccccc4)no3)cn(Cc3ccc(Cl)cc3)c2cc1OC | – |
| – | 5.80 | COc1cc2c(=O)c(-c3nnc(Cc4ccc(Cl)cc4)o3)cn(Cc3ccc(Cl)cc3)c2cc1OC | – |
| 4.99 | 7.39 | COc1cc2c(=O)c(-c3noc(Cc4ccccc4)n3)cn(Cc3ccc(Cl)cc3)c2cc1OC | – |
| 6.44 | 7.62 | CN1CCN(c2cc3c(cc2F)c(=O)c(-c2noc(Cc4ccccc4)n2)cn3Cc2ccc(C(F)(F)F)cc2)CC1 | 15000 nM |
| 5.43 | 7.12 | CN1CCN(c2cc3c(cc2F)c(=O)c(-c2noc(Cc4ccc(F)cc4F)n2)cn3Cc2ccc(Cl)cc2)CC1 | 4700 nM |
| 6.08 | 7.64 | CN1CCN(c2cc3c(cc2F)c(=O)c(-c2noc(Cc4ccccc4)n2)cn3Cc2ccc(Cl)cc2)CC1 | 7300 nM |
